pEC50, pIC50: −log10 of the molar value. Where “and” joins values, the source holds several entries; their conditions need not be identical. Equal entries are not always repeated.
Columns and labels:
[1] = tested on: Human immunodeficiency virus 3; assay: Inhibitory concentration against HIV IIIB replication in H9 lymphocytes; format: functional, organism-based, human immunodeficiency virus type IIIB; details: Human immunodeficiency virus 1
[2] = Inhibitory concentration against HIV-I RTMDR1 in MT-4 cells; format: functional, cell-based, Human immunodeficiency virus 1; details: mt4
[3] = Effective concentration against HIV-I RTMDR1 in MT-4 cells; format: functional, cell-based, human immunodeficiency virus type i; details: mt4
Method in brief: (§1)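 MT4 cells (6 × 10⁵ cells/mL) were infected with diluted HIV-1 RTMDR1/MT2 stock (RT mutations L74V, M41L, V106A, T215Y) at MOI 0.001 TCID₅₀/cell. Compounds were added at various concentrations in RPMI 1640 with 10% FBS, then incubated at 37 °C in humidified CO₂. Medium containing compound was replenished on day 2. p24 in day-4 supernatants was measured by ELISA.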

[4] = tested on: Human immunodeficiency virus 1; assay: Effective concentration against HIV IIIB replication in H9 lymphocytes
[5] = Therapeutic index was determined; details: for selectivity ratio: read-out: TI
[6] = Effective concentration against HIV-I RTMDR1 in MT-4 cells; NS=No suppression at 10 ug/ml; format: functional, cell-based, human immunodeficiency virus type i; details: mt4; method in brief: as §1

pIC50 [1]	pIC50 [2]	pEC50 [3]	pEC50 [4]	EC50 [6]	Structure (SMILES)	TI [5]	selectivity ratio [5]
< 4.41	< 4.80	5.03	8.23	–	Cc1cc(=O)oc2c3c(ccc12)OC(C)(C)[C@H](OC(=O)C12CCC(C)(C(=O)O1)C2(C)C)[C@@H]3OC(=O)C12CCC(C)(C(=O)O1)C2(C)C (some centres not stated)	–	–
4.83	5.50	5.89	9.00	–	Cc1coc2c3c(ccc2c1=O)OC(C)(C)[C@H](OC(=O)C12CCC(C)(C(=O)O1)C2(C)C)[C@@H]3OC(=O)C12CCC(C)(C(=O)O1)C2(C)C (some centres not stated)	–	–
4.95	5.33	6.51	8.15	–	Cc1oc2c3c(ccc2c(=O)c1C)OC(C)(C)[C@H](OC(=O)C12CCC(C)(C(=O)O1)C2(C)C)[C@@H]3OC(=O)C12CCC(C)(C(=O)O1)C2(C)C (some centres not stated)	–	–
< 4.30	< 4.40	5.66	5.64	–	CC(=O)O[C@@H]1[C@H](OC(=O)C23CCC(C)(C(=O)O2)C3(C)C)c2c(ccc3c(=O)cc(C)oc23)OC1(C)C (some centres not stated)	18.2	21.9
4.85	–	–	8.89	No suppression	CC1(C)Oc2ccc3c(=O)ccoc3c2[C@@H](OC(=O)C23CCC(C)(C(=O)O2)C3(C)C)[C@H]1OC(=O)C12CCC(C)(C(=O)O1)C2(C)C (some centres not stated)	–	11100
4.39	4.77	6.52	6.06	–	Cc1cc(=O)c2ccc3c(c2o1)[C@@H](OC(=O)C12CCC(C)(C(=O)O1)C2(C)C)[C@@H](OC(=O)C(C)C)C(C)(C)O3 (some centres not stated)	56.3	46
< 4.35	5.20	5.35	5.65	–	CC(=O)O[C@@H]1[C@H](OC(=O)C23CCC(C)(C(=O)O2)C3(C)C)c2c(ccc3c(=O)cc(-c4ccccc4)oc23)OC1(C)C (some centres not stated)	–	–
< 4.36	< 4.76	5.96	6.21	–	CCOCc1cc(=O)c2ccc3c(c2o1)[C@@H](OC(=O)C12CCC(C)(C(=O)O1)C2(C)C)[C@@H](OC(=O)C(C)C)C(C)(C)O3 (some centres not stated)	–	–
< 4.49	4.89	6.23	8.24	–	Cc1cc(=O)c2ccc3c(c2o1)[C@@H](OC(=O)C12CCC(C)(C(=O)O1)C2(C)C)[C@@H](OC(=O)CC(C)C)C(C)(C)O3 (some centres not stated)	–	–
4.45	< 4.85	5.13	5.79	–	CCc1cc(=O)c2cc(C(C)(C)C)c3c(c2o1)[C@@H](OC(=O)C12CCC(C)(C(=O)O1)C2(C)C)[C@@H](OC(=O)C12CCC(C)(C(=O)O1)C2(C)C)C(C)(C)O3 (some centres not stated)	–	–
< 4.37	–	–	5.77	No suppression	CC(C)C(=O)O[C@@H]1[C@H](OC(=O)C23CCC(C)(C(=O)O2)C3(C)C)c2c(ccc3c(=O)cc(-c4ccccc4)oc23)OC1(C)C (some centres not stated)	–	25.3
< 4.45	–	–	5.81	No suppression	CC1(C)Oc2ccc3c(=O)c(-c4ccccc4)coc3c2[C@@H](OC(=O)C23CCC(C)(C(=O)O2)C3(C)C)[C@H]1OC(=O)C12CCC(C)(C(=O)O1)C2(C)C (some centres not stated)	–	23.3
< 4.33	< 4.73	6.55	6.60	–	CCc1cc(=O)c2ccc3c(c2o1)[C@@H](OC(=O)C12CCC(C)(C(=O)O1)C2(C)C)[C@@H](OC(=O)C(C)C)C(C)(C)O3 (some centres not stated)	182 and > 66.7	–
< 4.79	< 4.79	4.92	7.40	–	CC1(C)Oc2ccc3ccc(=O)oc3c2[C@@H](OC(=O)C23CCC(C)(C(=O)O2)C3(C)C)[C@H]1OC(=O)C12CCC(C)(C(=O)O1)C2(C)C (some centres not stated)	–	–
2.73	< 4.43	7.00	7.40	–	Cc1cn([C@H]2C[C@H](N=[N+]=[N-])[C@@H](CO)O2)c(=O)[nH]c1=O [ZIDOVUDINE]	–	–

Structure (SMILES)	pIC50 [1]	pIC50 [2]	pEC50 [3]	pEC50 [4]	EC50 [6]	TI [5]	selectivity ratio [5]
CC1(C)Oc2ccc3c(=O)cc(-c4ccccc4)oc3c2[C@@H](OC(=O)C23CCC(C)(C(=O)O2)C3(C)C)[C@H]1OC(=O)C12CCC(C)(C(=O)O1)C2(C)C (some centres not stated)	< 4.45	4.91	6.77	6.92	–	71	> 277
CCOCc1cc(=O)c2ccc3c(c2o1)[C@@H](OC(=O)C12CCC(C)(C(=O)O1)C2(C)C)[C@@H](OC(=O)C12CCC(C)(C(=O)O1)C2(C)C)C(C)(C)O3 (some centres not stated)	4.82	< 4.90	6.43	7.00	–	151	> 34
CC(C)c1cc(=O)c2ccc3c(c2o1)[C@@H](OC(=O)C12CCC(C)(C(=O)O1)C2(C)C)[C@@H](OC(=O)C12CCC(C)(C(=O)O1)C2(C)C)C(C)(C)O3 (some centres not stated)	4.48	< 4.82	6.85	7.15	–	483	> 111
Cc1cc(=O)c2ccc3c(c2o1)[C@@H](OC(=O)C12CCC(C)(C(=O)O1)C2(C)C)[C@@H](OC(=O)C12CCC(C)(C(=O)O1)C2(C)C)C(C)(C)O3 (some centres not stated)	4.56	4.93	6.72	8.51	–	8600	62.5
CCc1cc(=O)c2ccc3c(c2o1)[C@@H](OC(=O)C12CCC(C)(C(=O)O1)C2(C)C)[C@@H](OC(=O)C12CCC(C)(C(=O)O1)C2(C)C)C(C)(C)O3 (some centres not stated)	4.43	4.37	7.22	9.49	–	–	–
CCCc1cc(=O)c2ccc3c(c2o1)[C@@H](OC(=O)C12CCC(C)(C(=O)O1)C2(C)C)[C@@H](OC(=O)C12CCC(C)(C(=O)O1)C2(C)C)C(C)(C)O3 (some centres not stated)	< 4.42	4.42	6.85	7.70	–	–	–
